pIC50: −log10 of the molar value.
Tests used:
[1] = tested on: MCF7; assay: Growth inhibition of human MCF7 cells assessed as inhibition of cell proliferation after 24 hrs by MTT assay; assay type: functional; settings: MCF7, 24 h
How it was run: (§1)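 Cells seeded at (1–5) × 10^3 per well and grown 12 h at 37 °C. Compounds added at increasing concentrations in medium with 10% FBS for 24 h. MTT dye then added, followed by 3–4 h at 37 °C. Medium discarded, formazan dissolved in DMSO and plate read. GI50 calculated relative to DMSO-treated control wells.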

[2] = target: Tubulin (Bos taurus, UniProt Q6B856+Q862F3); assay: Inhibition of bovine brain tubulin polymerization extent after 20 mins by turbidimetrically
[3] = tested on: A549; assay: Growth inhibition of human A549 cells assessed as inhibition of cell proliferation after 24 hrs by MTT assay; assay type: functional; settings: A549, 24 h; how it was run: as §1
[4] = tested on: HepG2; assay: Growth inhibition of human HepG2 cells assessed as inhibition of cell proliferation after 24 hrs by MTT assay; assay type: functional; settings: HepG2, 24 h; how it was run: as §1
[5] = target: Tubulin (Bos taurus) (UniProt Q6B856+Q862F3); settings: at 5 µM

Tubulin, sequence (Q6B856 whole entry): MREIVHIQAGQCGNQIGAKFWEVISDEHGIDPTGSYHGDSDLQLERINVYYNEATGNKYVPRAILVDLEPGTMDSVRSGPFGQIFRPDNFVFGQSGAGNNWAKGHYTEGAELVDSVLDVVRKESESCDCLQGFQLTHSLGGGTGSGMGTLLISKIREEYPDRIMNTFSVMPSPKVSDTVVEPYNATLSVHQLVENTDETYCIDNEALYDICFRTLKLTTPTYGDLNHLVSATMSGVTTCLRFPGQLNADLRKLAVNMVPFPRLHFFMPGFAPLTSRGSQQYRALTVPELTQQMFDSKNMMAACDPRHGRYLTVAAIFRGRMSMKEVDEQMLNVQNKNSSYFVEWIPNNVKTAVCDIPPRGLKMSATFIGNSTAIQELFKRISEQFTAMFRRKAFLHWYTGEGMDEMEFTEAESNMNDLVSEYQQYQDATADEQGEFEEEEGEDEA
Tubulin, sequence (Q862F3 whole entry): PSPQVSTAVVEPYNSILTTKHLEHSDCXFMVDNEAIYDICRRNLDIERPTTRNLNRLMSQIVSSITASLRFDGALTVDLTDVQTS

GI50 [1] [µM]	pIC50 [2]	GI50 [3] [µM]	GI50 [4] [µM]	inhibition [5] [%]	SMILES
6.3	5.77	2.7	5.1	94	COc1ccc2c(c1)c(-c1nc3ccccc3n1C(=O)c1ccc(OC)c(OC)c1)cn2C
36.2	4.76	12.8	34.6	68	COc1ccccc1C(=O)n1c(-c2cn(C)c3ccc(Br)cc23)nc2ccccc21
10.2	5.68	3.1	8.4	87	COc1ccc(C(=O)n2c(-c3cn(C)c4ccccc34)nc3ccccc32)cc1OC
19.2	5.20	11.3	18.9	75	COc1ccc(C(=O)n2c(-c3cn(C)c4ccc(Br)cc34)nc3ccccc32)cc1
14.6	5.48	4.6	11.7	84	COc1cccc(C(=O)n2c(-c3cn(C)c4ccc(OC)cc34)nc3ccccc32)c1
32.1	4.80	12.3	31.8	70	COc1ccccc1C(=O)n1c(-c2cn(C)c3ccccc23)nc2ccccc21
13.5	–	4.4	10.5	–	COc1cc2c(c(OC)c1OC)-c1ccc(OC)c(=O)cc1[C@@H](NC(C)=O)CC2 [COLCHICINE]
5.4	5.80	2.6	4.3	95	COc1cc(C(=O)n2c(-c3cn(C)c4ccccc34)nc3ccccc32)cc(OC)c1OC
43.7	4.62	19.6	42.3	61	Cn1cc(-c2nc3ccccc3n2C(=O)c2ccccc2)c2ccccc21
18.2	5.24	10.8	17.8	78	COc1cccc(C(=O)n2c(-c3cn(C)c4ccc(Br)cc34)nc3ccccc32)c1
70.1	4.37	43.2	68.2	50	Cn1cc(-c2nc3ccccc3n2C(=O)c2ccccc2Br)c2ccccc21
52.7	4.53	24.8	51.3	57	COc1ccc2c(c1)c(-c1nc3ccccc3n1C(=O)c1cccc(Br)c1)cn2C
73.6	4.34	46.7	72.1	48	Cn1cc(-c2nc3ccccc3n2C(=O)c2ccccc2Br)c2cc(Br)ccc21
